A selection: hits, their analogues and other compounds. The true share with any hit is near 4.7%.
ADAM10 inh – inhibitors of human ADAM10; O14672; recombinant ADAM10, EDANS/DABCYL FRET peptide cleavage, 3 h; 370,000 tested, 0.62% active; inhibition, % at 7 µM; AID 720582;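 active = inhibition above a per-campaign cutoff equal to the mean of compounds falling between control-based bounds plus 3 SD, cut at about 20% in these data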
Target sequence (O14672 214-748 limits assumed): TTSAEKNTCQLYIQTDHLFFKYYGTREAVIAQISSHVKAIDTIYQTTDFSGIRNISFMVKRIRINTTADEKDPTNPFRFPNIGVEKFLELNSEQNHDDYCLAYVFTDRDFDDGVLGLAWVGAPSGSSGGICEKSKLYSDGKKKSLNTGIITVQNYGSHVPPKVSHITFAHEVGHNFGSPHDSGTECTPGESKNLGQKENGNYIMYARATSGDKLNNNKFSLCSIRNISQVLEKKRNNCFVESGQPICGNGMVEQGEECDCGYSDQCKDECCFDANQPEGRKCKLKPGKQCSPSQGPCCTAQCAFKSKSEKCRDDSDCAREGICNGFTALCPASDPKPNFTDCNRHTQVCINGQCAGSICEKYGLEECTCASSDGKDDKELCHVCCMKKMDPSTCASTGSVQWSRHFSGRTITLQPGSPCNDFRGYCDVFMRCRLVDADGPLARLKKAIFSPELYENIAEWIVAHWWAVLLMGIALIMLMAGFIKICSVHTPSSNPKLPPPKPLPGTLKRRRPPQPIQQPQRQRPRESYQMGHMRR
ADAM17 inh – inhibits human ADAM17. recombinant ADAM17, EDANS/DABCYL FRET peptide cleavage. inhibition, % at 6.95 µM. 370,000 tested, 0.83% active. P78536;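 active = inhibition above the mean of compounds lying between control limits plus 3 SD, set per campaign, cut at about 8.5% in these data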
NR3A LBD binder – NR3A (human) ligand-binding domain modulation. 340,000 tested, 2.5% active. NR3A LBD differential scanning fluorimetry, Tm shift; 0% = protein alone, 100% = glycine-bound protein. AID 1259313. Tm shift relative to glycine control, % at 25 µM;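 active = melting temperature shift of at least 10% of the positive control shift, at one fixed dose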
MPTP inh – inhibitors of mitochondrial permeability transition pore; 360,000 tested, 1.4% active; AID 602449; inhibition, % at 10 µM; isolated mouse mitochondria, Ca2+ swelling absorbance, 30 min;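 active = inhibition of 50% or more, scaled per plate between neutral and stimulator controls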
SKN-1 block – inhibitors of C. elegans SKN-1. C. elegans VP596 Pgst-4::GFP/RFP ratio, acrylamide-induced, 24 h. inhibition, % at 21.8 µM. 360,000 tested, 0.49% active;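 active = interference check ratio from 0.5 to 1.5 plus GFP to RFP signal ratio inhibition reaching or exceeding a fixed threshold, cut at about 30% in these data, passing the limit was not always enough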
MT1-MMP act inh – blocks activation of human MT1-MMP; HT1080 RFP-PRO-GFP cells, GFP/RFP ratio fluorescence, overnight; percent of plate control window, DMSO zero; GFP/RFP ratio change, % at 20 µM; 360,000 tested, 0.061% active; AID 651647;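 active = GFP/RFP ratio change of at least 30% with cell ATP level not reduced by more than half and red fluorescence within 50% of control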
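Material – HT1080 RFP-PRO-GFP cells · Control set – DMSO wells and RFP-L50D-GFP cells · Incubation – overnight cell settling, then overnight compound exposure, 37 °C, 5% CO2 · Compound dosing – single-point 20 µM compound, 1% DMSO · Read-out – GFP/RFP fluorescence ratio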
Hits are given with their value; . = inactive; / = no result given.

SMILES | ADAM10 inh | ADAM17 inh | NR3A LBD binder | MPTP inh | SKN-1 block | MT1-MMP act inh
COc1ccc(-c2cc(C3CCN(Cc4cccc(C(F)(F)F)c4)CC3)[nH]n2)cc1 | 23.9 | 12.3 | . | . | . | .
c1ccc(C2(Cn3ccc4ccccc43)OCCO2)cc1 | . | . | . | . | 43.9 | .
Cc1cc(/C=C2\C(=N)N3N=C(CC(=O)N4CCOCC4)SC3=NC2=O)c(C)n1-c1ccccc1 | . | . | . | . | . | .
CCOc1ccc(C2Nc3ccc4ccccc4c3-c3c2c(=O)oc2ccccc32)cc1 (centres undefined) | . | . | 14 | . | . | .
COc1ccc(S(=O)(=O)NCc2ccccc2)cc1Br | . | . | / | . | . | .
Nc1ccccc1N=Nc1ccccc1N | . | . | 23 | . | . | .
CSc1ccc(NC(=O)Nc2ccc(C(=O)NCC(=O)O)cc2)cc1 | . | . | 14.7 | . | . | .
CCCCn1c(NC(=O)c2ccco2)c(S(=O)(=O)c2ccc(C)cc2)c2nc3ccccc3nc21 | . | . | . | . | . | .
COc1ccc(NC(=O)/C=C/c2cccc(Br)c2)cn1 | . | . | 33 | . | . | .
Cc1c(C)n(C)c2ccc(C(=O)NCCN3CCOCC3)cc12 | . | . | . | . | 50 | .
O=c1c2[nH]c3ccc(Br)cc3c2ncn1CCCn1ccnc1 | . | . | 16.3 | . | . | .
c1ccc(-c2nnc(-c3ccco3)o2)cc1 | . | . | . | . | . | .
CCCC(Oc1ccc(Br)cc1)c1nc2c3cc(OC)c(OC)cc3nc(=S)n2[nH]1 (centres undefined) | . | . | 16 | . | . | .
CCC(C)(C)C1CCc2[nH]nc(C(=O)N/N=C(\C)c3ccco3)c2C1 (centres undefined) | . | . | . | . | . | .
Cc1ccc(NC2=Nc3ccccc3N3C2=Nc2c(c(C)nn2-c2ccccc2)C3c2ccc(O)c(O)c2)cc1 (centres undefined) | . | . | 14.9 | . | 36.0 | .
COc1ccc(N(C(=O)CNC(=O)c2ccco2)C(C(=O)NC2CCCCC2)c2cccnc2)cc1 (centres undefined) | . | . | . | . | 38 | .
Fc1ccccc1-c1nc(-c2ccncc2)no1 | . | . | . | . | 46 | .
CCc1ccccc1NC1c2ccccc2C(=O)N1c1cc(C)ccn1 (centres undefined) | . | . | 17 | . | . | .
Cc1ccc(NC(=S)NC(=O)c2ccc(F)cc2)cc1S(=O)(=O)Nc1cccc(Cl)c1 | . | . | 13 | . | . | .
COc1ccccc1C(=O)Nc1ccc2c(c1)nc(CCNC(=O)c1ccccc1)n2C | . | . | . | . | 42 | .
O=C(NN1C(=O)C2C3C=CC(C3)C2C1=O)c1ccccc1 (centres undefined) | . | . | . | . | . | .
COc1ccc(Br)c2oc(SC)cc(=O)c12 | . | . | 10 | . | . | .
Cc1cc(C(=O)N2CCCC(N3CCN(c4cccc(C(F)(F)F)c4)CC3)C2)no1 (centres undefined) | . | . | 20 | . | . | .
O=C(N/N=C/c1c[nH]c2ccccc12)c1cc(-c2cccc3ccccc23)n[nH]1 | . | . | . | . | . | .
CC(NS(=O)(=O)c1ccc(OCC(=O)Nc2cccc([N+](=O)[O-])c2)cc1)c1ccccc1 (centres undefined) | . | . | 19 | . | . | .
SMILES | ADAM10 inh | ADAM17 inh | NR3A LBD binder | MPTP inh | SKN-1 block | MT1-MMP act inh
CN(C(=O)c1ccncc1)c1ccccc1 | . | . | 11 | . | . | .
Cc1ccc(OCC(=O)N/N=C\c2ccc(O)cc2)c([N+](=O)[O-])c1 | . | . | . | . | . | .
Cc1ccc(-c2cc3nc(-c4ccco4)cc(N4CCN(Cc5ccoc5)CC4)n3n2)cc1 | . | . | / | / | / | /
COc1cc2c(cc1NC(=O)c1cccnc1)oc1ccccc12 | . | . | 20.4 | . | . | .
Cc1[nH]n(-c2ccc(Br)cc2)c(=O)c1C=Nc1ccc(S(=O)(=O)Nc2nccs2)cc1 | . | . | 27 | . | . | .
COc1ccccc1C/C(N)=N/OC(=O)COc1cccc(C)c1 | . | . | 12.7 | . | . | .
CC(=O)c1cccc(NC(=O)c2ccc(NS(C)(=O)=O)cc2)c1 | . | . | . | . | . | .
Cc1cc(O)c(C=Nc2ccc(N3CCOCC3)cc2)c(C)c1Cl | . | . | . | . | . | .
c1ccc(-c2csc(Nc3cccnc3)n2)cc1 | . | . | . | . | . | .
CCOC(=O)c1ccccc1NC1OC(=O)c2ccccc21 (centres undefined) | . | . | . | . | . | .
Cc1cccc(N=[N+]([O-])c2cccc(C)n2)n1 | . | . | . | . | . | .
CC(C)Cn1c(N)c(C(=O)CSc2ncn[nH]2)c(=O)n(C)c1=O | . | . | . | . | . | .
COc1ccc(C(=O)Nc2ccc3ccccc3c2)cc1OC | . | . | . | . | . | .
COc1ccc(-n2nnnc2-c2cccnc2)cc1 | . | . | 15.3 | . | . | .
COc1cccc2c1C1COC3C4CC(C(=O)O)C(C(C2)N13)N4C (centres undefined) | . | . | 14 | . | . | .
Oc1c(C(Nc2ccccn2)c2ccccn2)ccc2cccnc12 (centres undefined) | . | . | . | . | . | .
C=CCn1c(SCc2c(C(=O)OC)sc(N)c2C(=O)OC)nnc1-c1ccc(Br)cc1 | 20 | . | . | . | . | .
Cc1[nH]c2ccccc2c1C(=O)CSc1nncn1C | . | . | . | . | . | .
Cc1ccc2c(ccc(=S)n2C)c1 | . | . | . | . | . | .
CC(Oc1ccc(Cl)cc1Cl)c1nc(-c2ccc(NC(=O)c3ccncc3)cc2)no1 (centres undefined) | . | . | 22.4 | . | . | .
CCOCCCNC(=O)CN1C(=O)COc2ccc(S(=O)(=O)N3CCCCCC3)cc21 | . | . | . | . | . | .
Cn1c(OCc2ccc3c(c2)OCO3)nc2c1c(=O)n(Cc1ccc(Cl)c(Cl)c1)c(=O)n2C | . | . | . | . | . | .
CCc1ccc(NC(=O)CSc2nc3ccccc3c(=O)n2CCCC(=O)NCCCN2CCOCC2)cc1 | . | . | . | . | . | .
COCCNC(=O)CC(=O)N/N=C/c1cccc(C(=O)OC)c1 | . | . | . | . | . | .
CC(OC(=O)Cc1coc2cc3c(cc12)CCC3)C(=O)NC(N)=O (centres undefined) | . | . | . | . | . | .
CCOC(=O)CN1CC23C=CC(O2)C(C(=O)NCc2cccs2)C3C1=O (centres undefined) | . | . | . | . | 37 | .
